Measured values of several laboratories.
Each line is one published result; the experiments were not run side by side.
Target: Bone morphogenetic protein receptor type-1B (BMPR1B, Homo sapiens, UniProt O00238)

O=C(c1ccc(Nc2ncc(Cl)c(-c3ccc(Cl)s3)n2)cc1)N1CCC(N2CCCC2)CC1
remaining binding (binding; competition with immobilised ligand; 1 µM): 18%

COc1ccc2c(c1)O[C@H](c1ccc(OC)c(OC)c1)C[C@@H]2NC(=O)C1(c2ccc3c(c2)OC(F)(F)O3)CC1
remaining binding (cell-free assay; competition with immobilised ligand; 1 µM): 100%

O=C(Nc1c[nH]nc1C(=O)NC1CCNCC1)c1cc(F)cc(F)c1
remaining binding (binding; competition with immobilised ligand; 1 µM): 84%

CC1=C(C#N)C(c2ccc3c(c2)c(NC(=O)c2ccccc2C)nn3C)C(C#N)=C(C)N1
remaining binding (cell-free assay; competition with immobilised ligand; 1 µM): 91%

COc1ccnn2ncc(-c3ccnc(N(C)C)n3)c12
remaining binding (binding; 1 µM): 51%

CN([C@@H]1CCc2c(CC(=O)O)c3cc(S(C)(=O)=O)ccc3n2C1)S(=O)(=O)c1ccc(F)cc1
remaining binding (cell-free assay; competition with immobilised ligand; 1 µM): 100%

O=C(NCCCN1CCOCC1)c1ccc(Nc2nccc(-c3cc4ccccc4s3)n2)cc1
remaining binding (binding; competition with immobilised ligand; 1 µM): 34%

C[C@H]1CCN(c2nccc(-c3cnn4ncccc34)n2)C1
remaining binding (binding; 1 µM): 60%

c1cncc(-c2cccc(Nc3nccc(NC4CCCCC4)n3)c2)c1
remaining binding (binding; competition with immobilised ligand; 10 µM): 47%

C=CC(=O)N1CCC(C(=O)NCC(=O)N2CCN(c3nc(-c4cnc(N)nc4C(F)F)nc(N4CCOCC4)n3)CC2)CC1
remaining binding (binding; competition with immobilised ligand; 1 µM): 64%

Nc1ncc2c(n1)-c1c([nH]c3ccc(C#CC4CC4)cc13)CCCC2
remaining binding (binding; competition with immobilised ligand; 1 µM): 96%

O=C(c1ccc(Nc2ncc(Cl)c(-c3cc4ccccc4s3)n2)cc1)N1CCC(N2CCCC2)CC1
remaining binding (binding; competition with immobilised ligand; 1 µM): 62%

COc1cnc(Nc2cccc(S(N)(=O)=O)c2)nc1N1CCN(c2ccccc2)C(=O)C1
remaining binding (binding; competition with immobilised ligand; 1 µM): 100%

FC(F)(F)Oc1cccc(-c2cnc3ccc(-c4ccncc4)nn23)c1
remaining binding (cell-free assay; competition with immobilised ligand; 5 µM): 22%

F[C@@H]1CCN(c2nccc(-c3cnn4ncccc34)n2)C1
remaining binding (binding; 1 µM): 72%

O=C(NCc1ncc(C(F)(F)F)cc1Cl)c1ccc2c(c1)C1(CCS(=O)(=O)CC1)[C@H](C1CC1)N2S(=O)(=O)c1ccc(F)cc1
remaining binding (cell-free assay; competition with immobilised ligand; 1 µM): 93%

CN(C)c1nccc(-c2cnc3ncccn23)n1
remaining binding (binding; 1 µM): 82%

CCOC(=O)c1cc2cc(-c3cc(C(=O)NCc4ccc(C(=O)O)cc4)nn3C)ccc2[nH]1
remaining binding (cell-free assay; competition with immobilised ligand; 0.1 µM): 96%

N[C@H]1CCN(c2nccc(-c3cnn4ncccc34)n2)C1
remaining binding (binding; 1 µM): 100%

CNC(=O)Nc1ccc2c(c1)[C@@]1(CC2)OC(=O)N(CC(=O)N(Cc2ccc(F)cc2)[C@@H](C)C(F)(F)F)C1=O
remaining binding (cell-free assay; competition with immobilised ligand; 1 µM): 100%

CN(CCCC(F)(F)F)c1nccc(-c2cnn3ncccc23)n1
remaining binding (binding; 1 µM): 93%

Cc1cc(C)c(-n2ccn3nc(-c4cccnc4)cc23)cc1NC(=O)c1cc(C#N)cc(S(F)(F)(F)(F)F)c1
remaining binding (cell-free assay; competition with immobilised ligand; 0.1 µM): 72.3%
